# Only some compounds are listed: those with a hit (about 2.5% of all), similar ones and a draw of the others.
# OX1R antag-1: OX1R (HCRTR1) antagonists, primary screen, fluorescence, CHO/OX1R cells, Fluo-8 calcium, orexin A; Orexin/Hypocretin receptor type 1 (Homo sapiens), O43613; inhibition, % at 5 µM; AID 434989, 2010; actives 0.43% (n = 330,000); Fluo-8 calcium fluorescence;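 active means inhibition above its plate's threshold, mean inhibition of all tested compounds on the plate plus 3 SD, cut at about 37% in these data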
# Target sequence (O43613 whole entry, looked up): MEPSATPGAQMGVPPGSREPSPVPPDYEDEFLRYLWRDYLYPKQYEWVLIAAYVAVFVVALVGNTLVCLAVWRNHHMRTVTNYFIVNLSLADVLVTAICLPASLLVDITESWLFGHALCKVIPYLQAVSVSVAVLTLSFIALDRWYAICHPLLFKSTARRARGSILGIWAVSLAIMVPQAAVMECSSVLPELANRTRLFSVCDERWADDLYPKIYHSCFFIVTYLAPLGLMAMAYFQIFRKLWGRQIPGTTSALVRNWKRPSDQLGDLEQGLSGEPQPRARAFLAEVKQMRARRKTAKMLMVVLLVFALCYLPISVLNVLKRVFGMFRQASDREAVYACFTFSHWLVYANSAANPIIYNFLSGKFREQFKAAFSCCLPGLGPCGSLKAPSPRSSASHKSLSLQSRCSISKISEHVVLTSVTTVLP
# OX1R antag-2: antagonists of human orexin 1 receptor (OX1R); OX1R-expressing cells, FRET antagonist read-out; inhibition, % at 6.6 µM; actives 1.8% (n = 330,000); AID 485270, 2010; in the data active means inhibition mostly above about 38%, no sharp cut-off; inactive means mostly below about 40%
# zfTRPN1 agonist: zebrafish TRPN1 channel agonists, primary screen, cell-based, HEK293, calcium fluorescence. actives 0.18% (n = 220,000). AID 1424, 2008. HEK293 zebrafish TRPN1-YFP, Fluo-8 calcium fluorescence; 100% = response to 87 µM carbachol. transient receptor potential cation channel N1 (TRPN1/NompC), Danio rerio. activation, % at 3 µM;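 active means activation above its plate's cutoff, the mean activation of test wells on that plate plus 3 SD, cut at about 19% in these data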
#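 Control set: carbachol 87 µM as high control, DMSO as low control; system: HEK293 stable line with zebrafish TRPN1-YFP; read-out: % activation versus carbachol response; detection: intracellular calcium fluorescence with Fluo-8; doses: single test compound dose, 3 µM nominal, 0.3% DMSO; schedule: dye 1 h 37 °C plus 30 min RT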
# TRPML3 ag: human TRPML3 channel agonists, primary screen, cell-based, HEK293 TRPML3-YFP, Fluo-8 calcium fluorescence, 3 µM; actives 0.29% (n = 220,000); activation, % at 3 µM; 100% = the carbachol control signal; Mucolipin-3 (Homo sapiens), Q8TDD5;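 active means activation above its plate's cutoff, the mean activation of the plate's test wells plus 3 SD, cut at about 12% in these data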
#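 Test system: TRPML3-YFP stable HEK293 cells. Doses: single point at 3 µM. Incubation: dye loading 1 h 37 °C then 30 min ambient, 125 s read. Signal: Fluo-8 calcium dye fluorescence, ex 470-495, em 515-575 nm. Measure: percent activation from peak-to-basal fluorescence ratio, scaled between DMSO and carbachol.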
# CHO parental Ca: ATP-evoked calcium signal inhibitors, parental CHO, primary screen, counter-screen for OX1R antagonist project, cell-based, fluorescence, Fluo-8 calcium dye; AID 463079, 2010; parental CHO-K1, ATP-induced calcium, Fluo-8 fluorescence; inhibition, % at 5.6 µM; actives 0.63% (n = 330,000);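 active means inhibition above that plate's mean sample inhibition plus 3 SD, cut at about 26% in these data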
#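 Material: parental CHO cells / Compound: single nominal dose of 5.6 µM per compound / Signal: Fluo-8 fluorescence / Replicates: singlicate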
# Hits are given with their value; – = inactive; · = no result shown.
SMILES,OX1R antag-1,OX1R antag-2,zfTRPN1 agonist,TRPML3 ag,CHO parental Ca
Cc1ccccc1OCc1n(CC(=O)OC2CC(C)CCC2C(C)C)c2ccccc2[n+]1C (centres undefined),46,–,–,–,33
O=C(NCc1ccco1)c1sc(=S)n2c1[nH]c(=O)c1ccccc12,–,50,–,–,–
CC(C)N(C(=O)CSc1nc2ccccc2n1Cc1ccccc1)C(C)C,–,–,–,–,–
COCCCN(Cc1ccco1)C(=O)CSc1nc2ncccc2[nH]1,–,–,·,·,–
CC(=O)c1c(C)nc2nonc2c1N,–,76,–,–,–
c1coc(-c2nc3ccccc3nc2-c2ccco2)c1,–,43,–,–,–
Cc1ccc(C(=O)OCC(=O)NC(C)c2ccccc2)cc1C (centres undefined),–,–,·,·,–
O=[N+]([O-])c1ccc(C2=CSC3=NCCN23)cc1,–,47,·,·,–
O=C(CN(c1ccccc1)S(=O)(=O)c1ccccc1)NCCSCc1ccco1,–,57,–,–,–
O=[N+]([O-])c1ccc(N2CCOCC2)cn1,–,40,–,–,–
CCCCCCCCNC1=CC(=O)CC(C)(C)C1,–,–,–,–,–
O=C(c1ccc2c(=O)n(Cc3ccccc3Cl)c(=S)[nH]c2c1)N1CCOCC1,–,–,·,·,–
CC(C)Cn1c(N)c(C(=O)COC(=O)Cc2cccc(C(F)(F)F)c2)c(=O)n(C)c1=O,–,–,·,·,55
CNc1nc(-c2c(C)n(C)c3ccc(OC)cc23)cs1,–,–,·,·,–
COc1ccc(CCC(=O)Nc2nc3ccccc3[nH]2)cc1,–,–,–,–,70
O=[N+]([O-])c1ccc(N(CC(O)CN2CCCCC2)S(=O)(=O)c2ccccc2)cc1 (centres undefined),–,–,·,·,–
c1csc(-c2nc3c4ccccc4c4ccccc4c3[nH]2)c1,–,63,–,–,–
CN1C=CC=C/C1=C1/SC(=S)N(Cc2ccccc2)C1=O,–,–,–,–,–
Fc1ccc2[nH]c3c(N4CCc5ccccc5C4)ncnc3c2c1,–,56.4,–,–,65.0
COc1ccccc1C(=O)Nc1nnc(-c2ccccc2)s1,–,51,·,·,–
O=C(CN1CCC(C(=O)c2ccc3c(c2)OCCO3)CC1)NCc1ccccc1,–,–,·,·,–
CN(C(=O)/C=C/c1ccccc1)C1CCCCC1,–,–,·,·,–
O=C1c2ccccc2S(=O)(=O)c2cc(C(=O)N3CCN(c4ccccc4)CC3)ccc21,–,–,·,·,–
CN(C(=O)COC(=O)CN1C(=O)C2CC=CCC2C1=O)c1ccccc1 (centres undefined),–,–,·,·,–
c1cncc(CSc2nnc3ccc(-c4ccncc4)nn23)c1,–,39,–,–,–
SMILES,OX1R antag-1,OX1R antag-2,zfTRPN1 agonist,TRPML3 ag,CHO parental Ca
COc1ccc(C(=O)NNC(=S)NC(=O)c2ccc(F)cc2)cc1Br,47.8,–,·,·,–
O=C(CCc1ccccc1)Nc1ccnn1C1CCN(Cc2ncc[nH]2)CC1,–,–,·,·,–
O=c1c2c([N+](=O)[O-])cc([N+](=O)[O-])cc2sn1-c1ccc(Br)cc1,–,–,–,–,–
O=C(CN1C2CCCC1CC(NC(=O)c1ccco1)C2)Nc1ccccc1C(F)(F)F (centres undefined),–,50.7,–,–,–
Cc1cc(C(=O)OC(C)C(=O)Nc2nc(-c3ccccc3)cs2)c(C)o1 (centres undefined),–,–,–,–,–
NC(=O)c1ccc2c(c1)S(=O)(=O)c1ccccc1C2=O,–,65,–,–,–
COc1ccc(NC(=O)CSc2nnc(-c3cccnc3)s2)cc1,–,–,·,·,–
COc1ccc(CCN(Cc2ccccn2)C(=S)Nc2ccccc2Cl)cc1OC,–,41,–,–,–

# Bioassay records: PubChem, The Scripps Research Institute Molecular Screening Center
